Consider 33 compounds from ChEMBL document CHEMBL4196224, “Novel Hypoxia-Inducible Factor 1α (HIF-1α) Inhibitors for Angiogenesis-Related Ocular Diseases: Discovery of a Novel Scaffold via Ring-Truncation Strategy” (J Med Chem, 2018).

The target in data set [1] is T1, Hypoxia-inducible factor 1-alpha (Homo sapiens, UniProt Q16665). The data set is described as follows: Inhibition of HIF-1alpha in human HRE-A549 cells pre-incubated for 1 hr before exposure to hypoxia for 24 hrs by HRE-luciferase reporter gene assay. The data set is classed as cell-based. An outline of the steps:
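A549 cells stably carrying an HRE-luciferase reporter (G418 600 μg/mL selection), kept in DMEM/10% FBS and grown to 80-90% confluence. Serum withdrawn overnight, compound added 1 h before 24 h hypoxia (1% O2, 5% CO2, 94% N2, 37 °C). Luciferase read by luminometer. IC50 is the mean of three independent experiments with standard error.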
On the technique in general: A reporter such as luciferase makes a cellular process visible.
Target sequence in this assay (Q16665 whole entry): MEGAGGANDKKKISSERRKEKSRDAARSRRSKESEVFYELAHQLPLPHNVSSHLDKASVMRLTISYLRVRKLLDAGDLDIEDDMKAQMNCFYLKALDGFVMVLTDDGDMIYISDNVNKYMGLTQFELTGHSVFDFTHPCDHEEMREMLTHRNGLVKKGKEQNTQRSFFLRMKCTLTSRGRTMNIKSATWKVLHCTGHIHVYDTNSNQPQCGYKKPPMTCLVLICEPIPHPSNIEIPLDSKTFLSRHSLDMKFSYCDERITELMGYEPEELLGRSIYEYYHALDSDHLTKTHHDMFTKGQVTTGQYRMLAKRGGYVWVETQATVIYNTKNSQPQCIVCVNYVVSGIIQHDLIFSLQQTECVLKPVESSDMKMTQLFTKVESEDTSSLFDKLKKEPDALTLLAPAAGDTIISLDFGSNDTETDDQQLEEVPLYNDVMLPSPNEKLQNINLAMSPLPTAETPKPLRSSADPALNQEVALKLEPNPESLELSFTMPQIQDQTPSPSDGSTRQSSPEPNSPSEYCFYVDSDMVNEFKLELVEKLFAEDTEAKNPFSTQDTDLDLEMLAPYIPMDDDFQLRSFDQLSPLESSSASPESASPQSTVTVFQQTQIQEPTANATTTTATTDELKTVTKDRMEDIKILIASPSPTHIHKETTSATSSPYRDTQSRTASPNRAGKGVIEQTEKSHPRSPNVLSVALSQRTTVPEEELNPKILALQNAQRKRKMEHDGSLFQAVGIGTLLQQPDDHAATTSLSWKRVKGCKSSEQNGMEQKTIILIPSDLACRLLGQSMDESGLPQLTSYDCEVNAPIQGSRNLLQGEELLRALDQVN

Data set [2] relates to Mus musculus. The data set is described as follows: Suppression of hypoxia-mediated retinal neovascularization in mouse model of oxygen-induced retinopathy assessed as reduction in retinal neovascular tufts at 100 nM dosed via intravitreal route. The data set is classed as functional, organism-based. Put shortly:
(§1)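 Newborn mice held in 75% ± 0.5% O2 from P7 to P12. Intravitreal injection of compound or PBS at P14 (n = 6). Retinas whole-mounted at P17 and stained with isolectin B4-594. Neovascular tuft area per retina measured by image analysis; mean ± SEM.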

For data set [3], the system named is Mus musculus. The data set is described as follows: Suppression of hypoxia-mediated retinal neovascularization in mouse model of oxygen-induced retinopathy assessed as reduction in retinal neovascular tufts at 1 uM dosed via intravitreal route. The data set is classed as functional, organism-based. Put shortly: as §1
A short description of data set [4]: Aqueous solubility of the compound in DPBS incubated for 24 hrs by LC/MS/MS method relative to SH-1242. It is filed as physicochemical. The note with it: buffer.
For data set [5], the system named is HUVEC. Nature of the data set: Antiangiogenic activity in HUVEC exposed to human HeLa cells derived conditioned media assessed as inhibition of hypoxia-induced [3H]-thymidine incorporation at 100 nM incubated for 24 hrs by liquid scintillation counting assay. The data set is classed as functional, cell-based. Put shortly:
(§2)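 Conditioned medium from RPE or HeLa cells grown in M199 with 1% FBS under hypoxia ± compound, passed through a 3 kDa cut-off filter. Proliferation: 5 x 10^3 endothelial cells on gelatin, 24 h, then CM 24 h; [3H]-thymidine incorporation, DNA solubilized in 0.2 N NaOH/0.1% SDS, scintillation counting. Migration: 1 x 10^5 cells in Transwell upper well over CM, 4 h, H&E stain, migrated cells counted. Tube formation: 2 x 10^5 cells on Matrigel in CM, 20 h, tube length measured in 5 random fields (x100).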

The subject of data set [6] is HUVEC. Nature of the data set: Antiangiogenic activity in HUVEC exposed to human HeLa cells derived conditioned media assessed as inhibition of hypoxia-induced cell migration at 100 nM incubated for 4 hrs by H and E staining based inverted phase contrast microscopy. It is filed as functional. Put shortly:
as §2

Data set [7] concerns HUVEC. The data set is described as follows: Antiangiogenic activity in HUVEC exposed to human HeLa cells derived conditioned media assessed as inhibition of hypoxia-induced cell tube formation at 100 nM incubated for 20 hrs. It is filed as functional, cell-based. Put shortly: as §2
The target in data set [8] is T1, Hypoxia-inducible factor 1-alpha. The data set is described as follows: Inhibition of HIF-1alpha in human A549 cell lysates assessed as reduction in Hsp90 and HIF-1alpha interaction at 1.25 uM in presence of ATP for 30 mins at 37 degC by immunoprecipitation and immunoblotting assay. An outline of the steps:
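Lysate from A549 cells exposed to 100 μM CoCl2 for 5 h, incubated with compound ± 20 mM ATP for 30 min at 37 °C. HIF-1α immunoprecipitated overnight at 4 °C, then protein G-agarose 2 h at 4 °C. Complex boiled in Laemmli buffer, run on 6% SDS-PAGE, blotted for HSP90.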
(In general: Immunoblotting shows a protein as a band on a membrane.)
Target sequence in this assay (Q16665 whole entry, looked up): as the sequence (Q16665 whole entry) above

For data set [9], the species on record is Homo sapiens. Nature of the data set: Antiangiogenic activity in HRMEC exposed to human RPE cells derived conditioned media assessed as inhibition of hypoxia-induced [3H]-thymidine incorporation at 100 nM incubated for 24 hrs by liquid scintillation counting assay. It is filed as functional. Put shortly: as §2
In general terms: Dividing cells build labelled thymidine or BrdU into new DNA.

Data set [10] is filed under the species Homo sapiens. Nature of the data set: Antiangiogenic activity in HRMEC exposed to human RPE cells derived conditioned media assessed as inhibition of hypoxia-induced cell migration at 100 nM incubated for 4 hrs by H and E staining based inverted phase contrast microscopy. The data set is classed as functional. An outline of the steps: as §2
Data set [11] is filed under the species Homo sapiens. Nature of the data set: Antiangiogenic activity in HRMEC exposed to human RPE cells derived conditioned media assessed as inhibition of hypoxia-induced tube formation at 100 nM incubated for 20 hrs. It is filed as functional. Put shortly:
as §2

In data set [12] the test system is Mus musculus. Nature of the data set: Suppression of hypoxia-mediated retinal neovascularization in mouse model of oxygen-induced retinopathy assessed as reduction in retinal neovascular tufts at 100 nM dosed via intravitreal route relative to SH-1242. The data set is classed as functional, organism-based. An outline of the steps:
as §1

The target of data set [13] is T1, Hypoxia-inducible factor 1-alpha. Nature of the data set: Induction of HIF-1alpha destabilization in human HCT116 cells under hypoxic conditions at 100 nM by Western blot method.
Target sequence in this assay (Q16665 whole entry, looked up): as the sequence (Q16665 whole entry) above
The target is the same in data set [14]. The data set is described as follows: Induction of HIF-1alpha destabilization in human HCT116 cells under hypoxic conditions assessed as reduction in hypoxia-induced VEGFA mRNA expression at 100 nM.
Target sequence in this assay (Q16665 whole entry, looked up): as the sequence (Q16665 whole entry) above
Data set [15] shares this target. Nature of the data set: Induction of HIF-1alpha destabilization in human HCT116 cells under hypoxic conditions assessed as reduction in hypoxia-induced VEGF production at 100 nM by ELISA.
Target sequence in this assay (Q16665 whole entry, looked up): as the sequence (Q16665 whole entry) above

Active and inactive are the calls of the source.

Usually IC50 stands for the point on the concentration scale where inhibition reaches its midpoint. Regarding `COc1ccc(CC(=O)c2ccc3c(c2OC)C=CC(C)(C)O3)cc1OC`, the concentration for half-maximal inhibition (IC50) in data set [1] amounted to 2150 nM. Also, the outcome in [2] and in data set [3] was Active.
Take `COc1ccc(N(C)C(=O)c2ccc3c(c2OC)C=CC(C)(C)O3)cc1OC`: the IC50 in [1] was 3150 nM.
As to `COc1ccc(CC(=O)c2ccc3c(c2OC)C=CC(C)(C)O3)cc1`, the IC50 in data set [1] amounted to 6210 nM.
The same measure, in the same setting: the figure for `COc1ccc(CC(O)c2ccc3c(c2OC)C=CC(C)(C)O3)cc1OC` (stereo unspecified) is 8880 nM.
Turning to `COc1c(C(=O)Cc2ccccc2O)ccc2c1C=CC(C)(C)O2`, half-maximal inhibition in data set [1] (IC50) was put at 940 nM.
Compound `COc1c(C(=O)Cc2ccc(F)cc2)ccc2c1C=CC(C)(C)O2` yielded an IC50 in data set [1] of 1020 nM.
Still for that read-out and setting: next, `COc1c(C(=O)Cc2ccccc2F)ccc2c1C=CC(C)(C)O2`: 100 nM.
With `COc1ccc([C@H](C)C(=O)c2ccc(NCc3ccc(C#N)cc3)cc2OC)cc1OC`, the outcome in [2] was Active.
Regarding `COc1ccc(C(C)C(=O)c2ccc(NCc3ccc(C#N)cc3)cc2OC)cc1OC` (racemic), the “fold change (FC)” value in data set [4] is 17. In addition, the result in data set [5], in data set [6], in data set [7], in data set [9], in data set [10] and in [11] was Active. The outcome in data set [12], in data set [13], in [14] and in data set [15] was Active. In data set [8], the inhibition result was “Active”.
Take `COc1c(C(=O)Cc2ccc(O)cc2)ccc2c1C=CC(C)(C)O2`: inhibition in [1] was half-maximal at 790 nM (IC50).
Same read-out and setting: next, `COc1c(C(=O)Cc2ccc3c(c2)OCO3)ccc2c1C=CC(C)(C)O2`: 3410 nM; `COc1ccc(CC(OC(C)=O)c2ccc3c(c2OC)C=CC(C)(C)O3)cc1OC` (stereo unspecified): 3040 nM.
With `COc1ccc([C@@H](C)C(=O)c2ccc(NCc3ccc(C#N)cc3)cc2OC)cc1OC`, the outcome in data set [2] was Active.
As for `COc1ccc(C(C)C(=O)c2ccc(N3CCCCC3)cc2OC)cc1OC` (racemic), the “fold change (FC)” value in data set [4] turned out to be 93. In addition, the outcome in data set [5], in [6], in data set [7], in [2] and in data set [3] was Active.
`C=CCC(C(=O)c1ccc2c(c1OC)C=CC(C)(C)O2)c1ccc(OC)c(OC)c1` (stereo unspecified) displayed a concentration for half-maximal inhibition (IC50) in data set [1] of 8450 nM.
On the same count and under the same terms, next, `COc1ccc(C(Cc2ccccc2)C(=O)c2ccc3c(c2OC)C=CC(C)(C)O3)cc1OC` (stereo unspecified): 12000 nM.
As for `COc1c(C(=O)Cc2ccc(F)c(F)c2)ccc2c1C=CC(C)(C)O2`, in data set [1], inhibition was half-maximal at 1270 nM (IC50).
Same read-out and setting: next, `COc1c(C(=O)Cc2ccccc2)ccc2c1C=CC(C)(C)O2`: 880 nM.
With `COc1ccc(N(Cc2ccccc2)C(=O)c2ccc3c(c2OC)C=CC(C)(C)O3)cc1OC`, in [1], the IC50 worked out at 10800 nM.
As for `COc1c(C(=O)Cc2cccc(F)c2)ccc2c1C=CC(C)(C)O2`, the IC50 in [1] stood at 360 nM.
For the compound `COc1c(C(=O)Cc2ccc(Cl)c(Cl)c2)ccc2c1C=CC(C)(C)O2`, half-maximal inhibition in data set [1] (IC50) required 2880 nM.
The compound `COc1ccccc1CC(=O)c1ccc2c(c1OC)C=CC(C)(C)O2` returned a half-maximal inhibitory concentration (IC50) in [1] of 3210 nM.
Take `COc1ccc(NC(=O)c2ccc3c(c2OC)C=CC(C)(C)O3)cc1OC`: in data set [1], the IC50 is 2040 nM.
The same measure, in the same setting: next, `COc1ccc(C(F)C(=O)c2ccc3c(c2OC)C=CC(C)(C)O3)cc1OC` (stereo unspecified): 6350 nM; `COc1ccc(C(C)C(=O)c2ccc(N3CCCC3)cc2)cc1OC` (racemic): 2610 nM.
Still for that read-out and setting: next, `COc1ccc(C(=O)C(C)c2ccc(OC)c(OC)c2)c(OC)c1` (racemic): more than 15000 nM; `COc1c(C(=O)Cc2ccc3c(c2)OCCO3)ccc2c1C=CC(C)(C)O2`: 1330 nM; `CCN(C(=O)c1ccc2c(c1OC)C=CC(C)(C)O2)c1ccc(OC)c(OC)c1`: 5250 nM.
Regarding `COc1cccc(CC(=O)c2ccc3c(c2OC)C=CC(C)(C)O3)c1`, 820 nM corresponded to half-maximal inhibition in data set [1] (IC50).
In [1], `COc1c(C(=O)Cc2cccc(O)c2)ccc2c1C=CC(C)(C)O2` displayed a half-maximal inhibitory concentration (IC50) of 1440 nM.
`COc1ccc(C(C)C(=O)c2ccc(O)cc2OC)cc1OC` (racemic): in data set [1], the IC50 was more than 15000 nM.
The same measure, in the same setting: next, `COc1ccc(C(C)C(=O)c2ccc(N(C)C)cc2OC)cc1OC` (racemic): more than 15000 nM.
Take `COc1ccc(C(C)C(=O)c2ccc3c(c2OC)C=CC(C)(C)O3)cc1OC` (racemic): in data set [1], half-maximal inhibition (IC50) required 1360 nM.
